Source: ChEMBL document CHEMBL1140739, “Modulation of cellular apoptosis with apoptotic protease-activating factor 1 (Apaf-1) inhibitors” (2008)
Activity calls are given as the source filed them. No cut-off for these calls is given here. Starred links: 1 amine or outer side, 2 acyl side, 3 side chain; linkers in the order of their positions; H or OH if unused. Non-standard residues stand in square brackets, D forms with d. Residues, ends and D or L forms follow the SMILES beside them. N(2,4-Cl2-phenethyl)Gly = O=C(O)CNCCc1ccc(Cl)cc1Cl; X1 = O=C(CN(CCC(c1ccccc1)c1ccccc1)[*:1])[*:2]

Columns and labels:
SAOS-2 [1] = experiment: Inhibition of apoptosome activity in human Saos2 cells assessed as inhibition of caspase 3 at 5 uM after 24 hrs by fluorimetric DEVDase assay; assay type: functional; conditions: SAOS-2, 24 h
Outline: (§1)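 Apoptosis was induced with doxorubicin in PBS (HeLa 2 µg/mL, 3 × 10⁵ cells/plate; U-2 OS 2.5 µg/mL, 3.5 × 10⁵ cells/plate) or with doxycycline 2 µg/mL (Saos-2, tet-ON Bax, 2 × 10⁵ cells/plate). Compound was added 30 min later at 5 µM, and cells were harvested at 24, 48 or 72 h. Lysis was by PIPES/KCl/EDTA/MgCl₂/DTT buffer with three freeze-thaw cycles. Protein was equalized by BCA, then 20 µM Ac-DEVD-afc was added in PBS with 10% glycerol, 0.1 mM EDTA and 2 mM DTT. Fluorescence was read at 37 °C (ex 400, em 508 nm) as ΔFU/min; mean ± SE, n > 3.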

SAOS-2 [2] = experiment: Antiapoptotic activity against human Saos2 cells assessed as cell recovery at 5 uM after 24 hrs by flow cytometry; assay type: functional
U2OS [3] = experiment: Antiapoptotic activity against human U2OS cells assessed as inhibition of doxorubicin-induced cell death by flow cytometry; assay type: functional, cell-based
U-937 [4] = experiment: Cytotoxicity against human U937 cells after 24 hrs by MTT assay; assay type: functional, cell-based
Outline: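 U937 cells in RPMI 1640 with 10% FCS and 2 mM L-glutamine were seeded at 2.5 × 10³ or 4 × 10³ cells/well and settled for 24 h. Filter-sterilized compounds were added at final 1, 5 and 10 µM (polymer conjugate at 20, 50 and 100 µM drug equivalent) for 19 h. MTT was then added for a further 5 h, giving 24 h total exposure. Formazan was dissolved in DMSO and read at 570 nm; mean ± SE, n > 3.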

U2OS [5] = experiment: Inhibition of apoptosome activity in human U2OS cells assessed as inhibition of caspase 3 at 5 uM after 48 hrs by fluorimetric DEVDase assay; assay type: functional; outline: as §1
SAOS-2 [6] = experiment: Antiapoptotic activity against human Saos2 cells assessed as inhibition of doxycyclin-induced cell death after 24 hrs by flow cytometry; assay type: functional, cell-based
A549 = experiment: Antiapoptotic activity against human A549 cells assessed as inhibition of doxorubicin-induced cell death after 24 hrs by flow cytometry; assay type: functional, cell-based
HeLa [7] = experiment: Inhibition of apoptosome activity in human HeLa cells assessed as inhibition of caspase 3 at 5 uM after 48 hrs by fluorimetric DEVDase assay; assay type: functional; outline: as §1
U-937 [8] = experiment: Antiapoptotic activity against human U937 cells assessed as inhibition of doxorubicin-induced cell death after 24 hrs by flow cytometry; assay type: functional, cell-based
U2OS [9] = experiment: Antiapoptotic activity against human U2OS cells assessed as inhibition of doxorubicin-induced cell death after 24 hrs by flow cytometry; assay type: functional, cell-based
HeLa [10] = experiment: Antiapoptotic activity against human HeLa cells assessed as inhibition of doxorubicin-induced cell death after 24 hrs by flow cytometry; assay type: functional, cell-based
SAOS-2 [11] = experiment: Inhibition of apoptosome activity in human Saos2 cells assessed as inhibition of caspase 3 after 24 hrs by fluorimetric DEVDase assay; assay type: functional, cell-based
SAOS-2 [12] = experiment: Antiapoptotic activity against human Saos2 cells assessed as inhibition of doxycyclin-induced cell death at 1 uM by flow cytometry; assay type: functional

Row | Compound | inhibition at 5 µM (SAOS-2 [1]) [%] | Activity (SAOS-2 [2]) [%] | also measured
1 | NC(=O)CN(CCc1ccccc1F)C(=O)C1CC(=O)N(CCc2ccc(Cl)cc2Cl)CC(=O)N1CCC(c1ccccc1)c1ccccc1 (stereo unspecified) | 51 | 16 | 
2 | CCCCN(CC(N)=O)C(=O)C1CC(=O)N(CCc2ccc(Cl)cc2Cl)CC(=O)N1CCC(c1ccccc1)c1ccccc1 (stereo unspecified) | 45 | 2 | 
3 | CC(=O)NCCN(CC(N)=O)C(=O)C1CC(=O)N(CCc2ccc(Cl)cc2Cl)CC(=O)N1CCC(c1ccccc1)c1ccccc1 (stereo unspecified) | 21 | 12 | 
4 | COc1ccccc1CCN(CC(N)=O)C(=O)C1CC(=O)N(CCc2ccc(Cl)cc2Cl)CC(=O)N1CCC(c1ccccc1)c1ccccc1 (stereo unspecified) | 1 | 41 | 
5 | NC(=O)CN(C(=O)C1CC(=O)N(CCc2ccc(Cl)cc2Cl)CC(=O)N1CCC(c1ccccc1)c1ccccc1)C1CC1 (stereo unspecified) | 16 | 10 | 
6 | NC(=O)CN(CCc1ccc(F)cc1)C(=O)C1CC(=O)N(CCc2ccc(Cl)cc2Cl)CC(=O)N1CCC(c1ccccc1)c1ccccc1 (stereo unspecified) | 34 | 57 | 
7 | CC(C)C[C@H](NC(=O)[C@H](C)NC(=O)[C@H](CCCCN)NC(=O)[C@@H](NC(=O)[C@@H](N)CS)[C@@H](C)O)C(=O)NCC(=O)N[C@@H](CS)C(=O)NCC(=O)NCC(=O)N[C@@H](Cc1ccc(O)cc1)C(=O)NCC(=O)N[C@@H](CCCNC(=N)N)C(=O)N[C@@H](CCCCN)C(=O)N[C@@H](CCCCN)C(=O)N[C@@H](CCCNC(=N)N)C(=O)N[C@@H](CCCNC(=N)N)C(=O)N[C@@H](CCC(N)=O)C(=O)N[C@@H](CCCNC(=N)N)C(=O)N[C@@H](CCCNC(=N)N)C(=O)N[C@@H](CCCNC(=N)N)C(=O)N(CCc1ccc(Cl)cc1Cl)CC(=O)N(CCC(c1ccccc1)c1ccccc1)CC(=O)N(CCc1ccc(Cl)cc1Cl)CC(N)=O (H-CTKALGCGGYGRKKRRQRRR[N(2,4-Cl2-phenethyl)Gly][X1][N(2,4-Cl2-phenethyl)Gly]-NH2) |  |  | Activity (U2OS [3]): inactive; Activity (U-937 [4]): Toxic
8 | NC(=O)CN(CC1CCCO1)C(=O)C1CC(=O)N(CCc2ccc(Cl)cc2Cl)CC(=O)N1CCC(c1ccccc1)c1ccccc1 (stereo unspecified) |  | 9 | 
9 | CC[C@H](C)[C@H](NC(=O)[C@H](CCCCN)NC(=O)[C@@H](NC(=O)[C@H](CCC(N)=O)NC(=O)[C@@H](N)CCCNC(=N)N)[C@@H](C)CC)C(=O)N[C@@H](Cc1c[nH]c2ccccc12)C(=O)N[C@@H](Cc1ccccc1)C(=O)N[C@@H](CCC(N)=O)C(=O)N[C@@H](CC(N)=O)C(=O)N[C@@H](CCCNC(=N)N)C(=O)N[C@@H](CCCNC(=N)N)C(=O)N[C@@H](CCSC)C(=O)N[C@@H](CCCCN)C(=O)N[C@@H](Cc1c[nH]c2ccccc12)C(=O)N[C@@H](CCCCN)C(=O)N[C@@H](CCCCN)C(=O)NCC(=O)NCC(=O)N(CCc1ccc(Cl)cc1Cl)CC(=O)N(CCC(c1ccccc1)c1ccccc1)CC(=O)N(CCc1ccc(Cl)cc1Cl)CC(N)=O |  |  | Activity (U-937 [4]): Toxic
10 | NC(=O)CN(CCc1ccc(Cl)cc1Cl)C(=O)C1CC(=O)N(CCc2ccc(Cl)cc2Cl)CC(=O)N1CCC(c1ccccc1)c1ccccc1 (stereo unspecified) | 53 | 50 | inhibition at 5 µM (U2OS [5]): 50%; Activity (SAOS-2 [6]): Active; Activity (A549): Active; inhibition at 5 µM (HeLa [7]): 60%; Activity (U-937 [8]): Active; Activity (U2OS [9]): Active; Activity (HeLa [10]): Active; Activity (U2OS [3]): Active; Activity (SAOS-2 [11]): Active; Activity (U-937 [4]): Not toxic; inhibition at 1 µM (SAOS-2 [12]): 60%
11 | NC(=O)CN(CCc1ccc(Cl)cc1)C(=O)C1CC(=O)N(CCc2ccc(Cl)cc2Cl)CC(=O)N1CCC(c1ccccc1)c1ccccc1 (stereo unspecified) | 2 | 23 | 
